In ChEMBL document CHEMBL3414437, “Synthesis of CDDO-amino acid-nitric oxide donor trihybrids as potential antitumor agents against both drug-sensitive and drug-resistant colon cancer” (J Med Chem, 2015):
Calls of active or inactive are those of the source. The calls are words filed in the database; no cut-off is given here.

Columns and labels:
[1] = target: Signal transducer and activator of transcription 3 (Homo sapiens) (UniProt P40763); experiment: Inhibition of STAT3 protein phosphorylation in FU-resistant human HCT8 cells at 1 uM incubated for 24 hrs by Western blotting method; type: cell-based; conditions: HCT-8
Outline: (§1)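 Cells (1 x 10^6) grown 24 h in 6 cm dishes, then exposed in duplicate for 24 h to 0.25, 0.5 or 1 µM compound, with or without PTIO. Lysates (20 µg/lane) were run on 7.5% SDS-PAGE, blotted to PVDF and blocked in 5% milk. HRP secondaries with ECL detection; bands quantified by densitometry against β-actin or GAPDH. Three separate experiments, mean ± SD.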

HCT-8 [2] = experiment: Inhibition of MRP1 protein expression in FU-resistant human HCT8 cells at 1 uM incubated for 24 hrs by Western blotting method; type: functional, cell-based; outline: as §1
[3] = target: RAC-alpha serine/threonine-protein kinase (Homo sapiens) (UniProt P31749); experiment: Inhibition of AKT protein phosphorylation in human HCT8 cells at 1 uM incubated for 24 hrs by Western blotting method; type: cell-based; conditions: HCT-8; outline: as §1
HCT-8 [4] = experiment: Inhibition of HIF-1alpha protein expression in FU-resistant human HCT8 cells at 1 uM incubated for 24 hrs by Western blotting method; type: functional, cell-based; outline: as §1
HCT-8 [5] = experiment: (§2) Antiproliferative activity against 5-FU resistant human HCT8 cells assessed as inhibition of cell proliferation at 1 uM after 72 hrs by MTT assay; type: functional
Outline: (§3)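 Cells grown in DMEM with 10% FBS and exposed to compound at 1 µM for 72 h. Proliferation measured by MTT at 570 nm and expressed as % inhibition versus untreated cells. Mean ± SD of three independent experiments.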

[6] = target: RAC-alpha serine/threonine-protein kinase (Homo sapiens) (UniProt P31749); experiment: Inhibition of AKT protein phosphorylation in FU-resistant human HCT8 cells at 1 uM incubated for 24 hrs by Western blotting method; type: cell-based; conditions: HCT-8; outline: as §1
Mus musculus [7] = experiment: Toxicity in nude BALB/c mouse xenografted with FU-resistant human HCT8 cells assessed as abnormal color changes in kidney at 59.4 umol/kg administered as via oral gavage daily for 21 days; type: organism-based, HCT-8; conditions: in vivo, 504 h
Outline: (§4)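 Male BALB/c nude mice aged 6-8 weeks, implanted s.c. in the right flank with HCT-8/5-FU cells (2 × 10^6). Once tumors reached 180-200 mm3 (days 9-11), randomized to daily gavage for 21 days in cremophor-EL/DMSO/PBS (1:1:8), 0.2 mL. At the end, liver, kidney, lung and heart checked for size, colour and weight. n = 8 per group.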

HCT-8 [8] = experiment: Antiproliferative activity against human HCT8 cells assessed as inhibition of cell proliferation at 0.25 uM dosed 1 hr after NO scavenger carboxy-PTIO treatment and measured after 24 hrs by MTT assay; type: functional
HCT-8 [9] = experiment: Antiproliferative activity against human HCT8 cells assessed as inhibition of cell proliferation at 0.125 to 0.5 uM incubated for 72 hrs after 24 hrs of pre-treatment with 0.75 uM and 1 .5 uM pepT1 substrate Gly-Sar by MTT assay; type: functional, cell-based
Outline: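 Cells pretreated with or without Gly-Sar (0.75 or 1.5 µM) for 24 h, then given a range of compound concentrations for 72 h. Proliferation inhibition measured by MTT.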

Mus musculus [10] = experiment: Toxicity in nude BALB/c mouse xenografted with FU-resistant human HCT8 cells assessed as abnormal color changes in liver at 17.8 to 35.7 umol/kg administered as via oral gavage daily for 21 days; type: organism-based, HCT-8; conditions: in vivo, 504 h; outline: as §4
[11] = target: Signal transducer and activator of transcription 3 (Homo sapiens) (UniProt P40763); experiment: Inhibition of STAT3 protein phosphorylation in FU-resistant human HCT8 cells at 0.25 to 1 uM incubated for 24 hrs by Western blotting method; type: cell-based; conditions: HCT-8; outline: as §1
[12] = as §2; type: functional; conditions: HCT-8, 72 h, read-out: GI; outline: as §3
HCT-8 [13] = experiment: Inhibition of P-gp protein expression in FU-resistant human HCT8 cells at 1 uM in presence of NO scavenger carboxy-PTIO incubated for 24 hrs by Western blotting method; type: functional, cell-based; outline: as §1
Mus musculus [14] = experiment: Toxicity in female ICR mouse assessed as body weight level at 2.38 x 10^3 umol/kg administered as single dose via oral gavage measured on day 7 post treatment (reference value: 19.8 +/- 0.92 g); type: organism-based; conditions: in vivo
Mus musculus [15] = experiment: Toxicity in nude BALB/c mouse xenografted with FU-resistant human HCT8 cells assessed as abnormal size changes in kidney at 17.8 to 35.7 umol/kg administered as via oral gavage daily for 21 days; type: organism-based, HCT-8; conditions: in vivo, 504 h; outline: as §4
HCT-8 [16] = experiment: Inhibition of P-gp protein expression in FU-resistant human HCT8 cells at 0.25 to 1 uM incubated for 24 hrs by Western blotting method; type: functional, cell-based; outline: as §1
Mus musculus [17] = experiment: Toxicity in nude BALB/c mouse xenografted with FU-resistant human HCT8 cells assessed as abnormal weight changes in kidney at 17.8 to 35.7 umol/kg administered as via oral gavage daily for 21 days; type: organism-based, HCT-8; conditions: in vivo, 504 h; outline: as §4
HCT-8 [18] = experiment: Antiproliferative activity against 5-FU resistant human HCT8 cells assessed as inhibition of cell proliferation at 0.25 uM after 24 hrs by MTT assay; type: functional, cell-based
[19] = Toxicity in female ICR mouse assessed as mouse mortality at 2.38 x 10^3 umol/kg administered as single dose via oral gavage measured up to 14 days post treatment; type: organism-based; conditions: in vivo
Outline: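 Female or male adult ICR mice, 10 per sex group, were randomised and given a single oral gavage dose of 2,000 mg/kg in cremophor-EL/DMSO/PBS (1:1:8). Total mortality was recorded over days 1–14, and body weight on days 0, 7 and 14 as mean ± SD.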

Mus musculus [20] = experiment: Toxicity in nude BALB/c mouse xenografted with FU-resistant human HCT8 cells assessed as abnormal size changes in heart at 17.8 to 35.7 umol/kg administered as via oral gavage daily for 21 days; type: organism-based, HCT-8; conditions: in vivo, 504 h; outline: as §4
Mus musculus [21] = experiment: Toxicity in nude BALB/c mouse xenografted with FU-resistant human HCT8 cells assessed as abnormal size changes in liver at 17.8 to 35.7 umol/kg administered as via oral gavage daily for 21 days; type: organism-based, HCT-8; conditions: in vivo, 504 h; outline: as §4
Mus musculus [22] = experiment: Toxicity in nude BALB/c mouse xenografted with FU-resistant human HCT8 cells assessed as body weight level at 35.7 umol/kg administered as via oral gavage daily for 21 days (reference value: 21.1 +/- 1.5 g); type: organism-based, HCT-8; conditions: in vivo, 504 h
Outline: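 Male BALB/c nude mice, 6-8 weeks old, inoculated s.c. in right flank with HCT-8/5-FU cells (2 × 10^6/mouse). Once tumors reached 180-200 mm3 (9-11 days post-implantation), mice were randomized and dosed by gavage daily for 21 consecutive days in cremophor-EL/DMSO/PBS (1:1:8) (vehicle alone 0.2 mL). Body weights recorded on day 1 and day 21. Organ size, color and weights were inspected for liver, kidney, lung and heart. n = 8 per group; mean ± SD.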

Mus musculus [23] = experiment: Toxicity in nude BALB/c mouse xenografted with FU-resistant human HCT8 cells assessed as abnormal color changes in kidney at 17.8 to 35.7 umol/kg administered as via oral gavage daily for 21 days; type: organism-based, HCT-8; conditions: in vivo, 504 h; outline: as §4
CCD-841CoN = experiment: Induction of nitric oxide release in human CCD-841-CoN cells at 100 uM incubated for 150 mins by Griess assay; type: functional, cell-based
Outline: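 Cells (1 × 10^6/well) treated in triplicate with compound at 100 µM for 150 min. Lysates mixed with Griess reagent for 10 min at 37 °C and read at 540 nm. Nitrite quantified from a sodium nitrite standard curve; 0.4% DMSO-treated cells served as background. Mean ± SD of three experiments.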

HCT-8 [24] = experiment: Antiproliferative activity against human HCT8 cells assessed as inhibition of cell proliferation at 0.25 uM after 24 hrs by MTT assay; type: functional, cell-based

Signal transducer and activator of transcription 3 (Homo sapiens), sequence (P40763 whole entry): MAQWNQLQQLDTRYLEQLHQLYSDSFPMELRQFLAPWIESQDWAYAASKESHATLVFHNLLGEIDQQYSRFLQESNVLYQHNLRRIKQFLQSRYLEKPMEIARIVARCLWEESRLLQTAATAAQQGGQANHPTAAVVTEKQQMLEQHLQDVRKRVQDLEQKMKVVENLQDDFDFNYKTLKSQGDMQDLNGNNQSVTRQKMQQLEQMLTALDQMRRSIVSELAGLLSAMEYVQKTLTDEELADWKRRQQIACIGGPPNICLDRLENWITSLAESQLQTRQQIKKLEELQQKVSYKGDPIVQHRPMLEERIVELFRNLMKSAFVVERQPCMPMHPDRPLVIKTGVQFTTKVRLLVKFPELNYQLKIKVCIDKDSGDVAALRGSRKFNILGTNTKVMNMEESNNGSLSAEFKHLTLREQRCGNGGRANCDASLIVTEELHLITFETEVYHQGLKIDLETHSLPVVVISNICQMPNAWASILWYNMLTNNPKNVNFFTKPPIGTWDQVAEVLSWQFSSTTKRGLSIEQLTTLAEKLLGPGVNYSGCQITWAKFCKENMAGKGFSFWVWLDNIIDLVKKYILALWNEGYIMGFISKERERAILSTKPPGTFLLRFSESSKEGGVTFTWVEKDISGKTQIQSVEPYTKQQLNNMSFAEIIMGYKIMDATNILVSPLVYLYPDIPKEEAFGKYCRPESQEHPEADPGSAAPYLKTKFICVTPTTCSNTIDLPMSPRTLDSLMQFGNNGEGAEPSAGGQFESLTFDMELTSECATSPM
RAC-alpha serine/threonine-protein kinase (Homo sapiens), sequence (P31749 whole entry): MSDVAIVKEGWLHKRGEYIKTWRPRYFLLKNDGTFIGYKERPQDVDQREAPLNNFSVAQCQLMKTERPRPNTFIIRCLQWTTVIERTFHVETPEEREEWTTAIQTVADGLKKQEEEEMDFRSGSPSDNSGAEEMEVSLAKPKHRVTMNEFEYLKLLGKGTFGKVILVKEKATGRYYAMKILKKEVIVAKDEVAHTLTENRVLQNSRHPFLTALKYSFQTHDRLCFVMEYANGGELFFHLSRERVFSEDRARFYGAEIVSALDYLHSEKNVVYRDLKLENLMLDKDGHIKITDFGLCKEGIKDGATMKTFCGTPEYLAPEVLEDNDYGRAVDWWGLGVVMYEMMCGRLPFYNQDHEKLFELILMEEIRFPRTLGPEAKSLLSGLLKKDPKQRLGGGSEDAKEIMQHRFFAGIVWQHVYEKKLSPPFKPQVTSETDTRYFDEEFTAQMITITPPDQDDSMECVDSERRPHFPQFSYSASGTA

In the case of COC(=O)[C@]12CCC(C)(C)C[C@H]1[C@H]1C(=O)C=C3[C@@]4(C)C=C(C#N)C(=O)C(C)(C)[C@@H]4CC[C@@]3(C)[C@]1(C)CC2 [BARDOXOLONE METHYL], the inhibition [1] is reported as “Active”, the inhibition (HCT-8 [2]) is reported as “inactive” and the inhibition [3] is reported as “Active”. The inhibition (HCT-8 [4]) was “Active”, the “growth inhibition (GI)” value (HCT-8 [5]) was “Active” and the inhibition [6] was “Active”. The Activity (Mus musculus [7]) was “Non-toxic”.
In the case of CC1(C)CC[C@]2(C(=O)NCC(=O)OCC#CCOc3no[n+]([O-])c3S(=O)(=O)c3ccccc3)CC[C@]3(C)[C@H](C(=O)C=C4[C@@]5(C)C=C(C#N)C(=O)C(C)(C)[C@@H]5CC[C@]43C)[C@@H]2C1, the inhibition (HCT-8 [8]) is reported as “inactive”, the inhibition (HCT-8 [9]) is reported as “inactive” and the Activity (Mus musculus [10]) is reported as “Non-toxic”. The inhibition [11] was “Dose-dependent effect”, the inhibition of growth at 1 µM [12] was greater than 90% and the inhibition (HCT-8 [13]) was “inactive”. For the same compound, the Activity (Mus musculus [14]) was 25 g, the Activity (Mus musculus [15]) was “Non-toxic” and the inhibition (HCT-8 [16]) was “Dose-dependent effect”. For the same compound, the Activity (Mus musculus [17]) was “Non-toxic”, the Activity (HCT-8 [18]) was “Active” and the mortality at 336 h [19] was 0%. For the same compound, the Activity (Mus musculus [20]) was “Non-toxic”, the Activity (Mus musculus [21]) was “Non-toxic” and the Activity (Mus musculus [22]) was 16.7 g. The Activity (Mus musculus [23]) was “Non-toxic”, the Activity (CCD-841CoN) was “inactive” and the Activity (HCT-8 [24]) was “Active”.
